Assay results: ChEMBL document CHEMBL1130336, “Polyanion inhibitors of human immunodeficiency virus and other viruses. 6. Micelle-like anti-HIV polyanionic compounds based on a carbohydrate core” (J Med Chem, 1997)
pIC50: −log10 of the molar value.

Tests used:
HEL [1] = assay: Concentration required to reduce human cytomegalo virus(AD-169) inducted cytopathicity by 50% (HEL cells); type: functional, cell-based
Summary of the method: (§1)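 Virus was added in the presence of compound, and the cells were incubated until cytopathic effect was scored. The value is the concentration that reduces virus-induced CPE by 50%.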

E6SM [2] = assay: Concentration required to reduce herpes simplex virus-1TK (F) inducted cytopathicity by 50% (E6SM cells); type: functional, cell-based; details: Homo sapiens; summary of the method: as §1
Vero [3] = assay: Concentration required to cause a microscopically detectable alteration of normal Vero cell morphology; type: functional, cell-based; details: Chlorocebus sabaeus
E6SM [4] = assay: Concentration required to cause a microscopically detectable alteration of normal E6SM cell morphology; type: functional, cell-based; details: Homo sapiens, read-out: IC50
Summary of the method: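 Minimum cytotoxic concentration, read microscopically as the level that causes a detectable alteration of normal cell morphology.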

MT4 [5] = assay: Concentration required to reduce the viability of uninfected MT-4 cells by 50%; type: functional; details: Homo sapiens
Summary of the method: (§2)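 Cytotoxicity in uninfected CEM-4 or MT-4 cells, measured as inhibition of cell growth. The value is the concentration that lowers viability by 50%.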

CEM-4 [6] = assay: Concentration required to reduce the viability of uninfected CEM-4 cells by 50%; type: functional; details: Homo sapiens; summary of the method: as §2
HeLa [7] = assay: Concentration required to reduce Coxsackie virus-inducted cytopathicity by 50% (HeLa cells); type: functional, cell-based; details: Homo sapiens
Vero [8] = assay: Concentration required to reduce forest virus-inducted cytopathicity by 50% (Vero cells); type: functional, cell-based; details: Chlorocebus sabaeus
E6SM [9] = assay: Concentration required to reduce herpes simplex virus-1TK (McIntyre) inducted cytopathicity by 50% (E6SM cells); type: functional, cell-based; details: Homo sapiens; summary of the method: as §1
Vero [10] = assay: Concentration required to reduce sindbis virus-inducted cytopathicity by 50% (Vero cells); type: functional, cell-based; details: Chlorocebus sabaeus
Vaccinia virus = assay: Concentration required to reduce vaccinia virus-inducted cytopathicity by 50% (E6SM cells); type: functional, organism-based, Orthopoxvirus vaccinia; details: Orthopoxvirus vaccinia, E6SM
MT4 [11] = assay: Concentration required to inhibit human immunodeficiency virus-2 induced cytopathicity in MT-4 cells by 50%; type: functional, cell-based
Summary of the method: (§3)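 MT-4 cells infected with HIV-1 (strain HTLV-III_B/LAI) or HIV-2 (strain LAV_ROD). The end point is 50% inhibition of virus-induced cytopathicity.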

Vero [12] = assay: Concentration required to reduce Junin virus-inducted cytopathicity by 50% (Vero cells); type: functional, cell-based; details: Chlorocebus sabaeus
[13] = test system: Human immunodeficiency virus 1; assay: Concentration required to inhibit by 50% human immunodeficiency virus-1 induced syncytium formation upon coculturing persistently HIV-infected HUT-78 cells with MOLT-4 cells; type: functional, organism-based; details: Human immunodeficiency virus 1, MOLT-4
Summary of the method: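 MOLT-4 (clone 8) cells at 1 × 10^6 cells/mL, cocultured with an equal number of persistently infected HUT-78/HIV-1 or HUT-78/HIV-2 cells across a range of compound concentrations. Giant cells were counted under the microscope after 24 h of cocultivation. The value is the concentration giving 50% inhibition of syncytium formation.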

HeLa [14] = assay: Concentration required to reduce polio-1 virus-inducted cytopathicity by 50% (HeLa cells); type: functional, cell-based; details: Homo sapiens
HEL [15] = assay: Concentration required to reduce human cytomegalo virus(Davis) inducted cytopathicity by 50% (HEL cells); type: functional, cell-based; summary of the method: as §1
HEL [16] = assay: Concentration required to inhibit HEL cell growth by 50%; type: functional, cell-based; details: Homo sapiens
E6SM [17] = assay: Concentration required to reduce herpes simplex virus-2(196) inducted cytopathicity by 50% (E6SM cells); type: functional, cell-based; details: Homo sapiens; summary of the method: as §1
HeLa [18] = assay: Concentration required to cause a microscopically detectable alteration of normal Hela cell morphology; type: functional, cell-based; details: Homo sapiens
E6SM [19] = assay: Concentration required to reduce herpes simplex virus-2(G) inducted cytopathicity by 50% (E6SM cells); type: functional, cell-based; details: Homo sapiens; summary of the method: as §1
Vero [20] = assay: Concentration required to reduce Tacaribe virus-inducted cytopathicity by 50% (Vero cells); type: functional, cell-based; details: Chlorocebus sabaeus
Vero [21] = assay: Concentration required to reduce parainfluenza-3 virus-inducted cytopathicity by 50% (Vero cells); type: functional, cell-based; details: Chlorocebus sabaeus
E6SM [22] = assay: Concentration required to reduce herpes simplex virus-1TK (VMW1837) inducted cytopathicity by 50% (E6SM cells); type: functional, cell-based; details: Homo sapiens; summary of the method: as §1
E6SM [23] = assay: Concentration required to reduce herpes simplex virus-1TK (KOS) inducted cytopathicity by 50% (E6SM cells); type: functional, cell-based; details: Homo sapiens; summary of the method: as §1
E6SM [24] = assay: Concentration required to reduce herpes simplex virus-1TK( B2006) inducted cytopathicity by 50% (E6SM cells); type: functional, cell-based; details: Homo sapiens; summary of the method: as §1
[25] = test system: Human immunodeficiency virus 2; assay: Concentration required to inhibit by 50% human immunodeficiency virus-2 induced syncytium formation upon coculturing persistently HIV-infected HUT-78 cells with MOLT-4 cells; details: HUT-78, MOLT-4
Vero [26] = assay: Concentration required to reduce reovirus-1 inducted cytopathicity by 50% (Vero cells); type: functional, cell-based; details: Chlorocebus sabaeus
CEM-4 [27] = assay: Inhibitory concentration required to inhibit HIV-induced cytopathicity in CEM-4 cells by 50%; type: functional, cell-based; details: Homo sapiens
Summary of the method: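 CEM-4 cells infected with HIV-1 (strain HTLV-III_B/LAI). The end point is 50% inhibition of HIV-induced cytopathicity.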

HeLa [28] = assay: Concentration required to reduce vesicular stomatitis virus-inducted cytopathicity by 50% (HeLa cells); type: functional, cell-based; details: Homo sapiens
E6SM [29] = assay: Concentration required to reduce herpes simplex virus-2(Lyons) inducted cytopathicity by 50% (E6SM cells); type: functional, cell-based; details: Homo sapiens; summary of the method: as §1
Vero [30] = assay: Concentration required to reduce Coxsackie virus-inducted cytopathicity by 50% (Vero cells); type: functional, cell-based; details: Chlorocebus sabaeus
MT4 [31] = assay: Concentration required to inhibit human immunodeficiency virus-1 induced cytopathicity in MT-4 cells by 50%; type: functional, cell-based; summary of the method: as §3

O=S(=O)(O)CCSCCCOC[C@H]1O[C@@](COCCCSCCS(=O)(=O)O)(O[C@H]2O[C@H](COCCCSCCS(=O)(=O)O)[C@@H](OCCCSCCS(=O)(=O)O)[C@H](OCCCSCCS(=O)(=O)O)[C@H]2OCCCSCCS(=O)(=O)O)[C@@H](OCCCSCCS(=O)(=O)O)[C@@H]1OCCCSCCS(=O)(=O)O
> 127 µM: CC50 (MT4 [5])
< 4.30: pIC50 (CEM-4 [27])
< 3.69: pIC50 (E6SM [24])
> 50.6 µM: CC50 (CEM-4 [6])
< 4.29: pIC50 (HeLa [7]) | pIC50 (HeLa [14]) | pIC50 (HeLa [28])
< 4.60: pIC50 (HEL [1]) | pIC50 (Vero [12]) | pIC50 (HEL [15]) | pIC50 (HEL [16]) | pIC50 (Vero [20])
> 203 µM: minimum cytotoxic concentration (E6SM [4])
< 4.00: pIC50 (E6SM [2]) | pIC50 (Vero [3]) | pIC50 (Vero [8]) | pIC50 (E6SM [9]) | pIC50 (Vero [10]) | pIC50 (Vaccinia virus) | pIC50 (E6SM [17]) | pIC50 (HeLa [18]) | pIC50 (E6SM [19]) | pIC50 (Vero [21]) | pIC50 (E6SM [22]) | pIC50 (E6SM [23]) | pIC50 (Vero [26]) | pIC50 (E6SM [29]) | pIC50 (Vero [30])
< 3.90: pIC50 (MT4 [11]) | pIC50 [13] | pIC50 [25] | pIC50 (MT4 [31])
